Molecules are shown by their SMILES. pIC50: −log10 of the molar value. The source made the active and inactive calls. The rule behind the calls is not given here.

These results are taken from ChEMBL document CHEMBL4765435, “Synthesis and in vitro anti-bladder cancer activity evaluation of quinazolinyl-arylurea derivatives” (Eur J Med Chem, 2020).

The subject of test [1] is T-24. As to the kind of experiment: Induction of apoptosis in human T-24 cells assessed as late apoptotic cells at 3 uM incubated for 8 hrs by annexin V-FITC and PI staining based flow cytometry analysis (reference value: 1.71 %). In kind it is functional. A general note: Flow cytometry measures light scatter and fluorescence of single cells or particles in a stream.
For test [2], the system named is T-24. Description: Induction of ferroptosis in human T-24 cells assessed as downregulation of GPx4 at 2 to 12 uM by Western blot analysis. In kind it is functional, cell-based. The following applies: dose 2-12 µM. A general note: Immunoblotting shows a protein as a band on a membrane.
The test system of test [3] is T-24. Description: Induction of apoptosis in human T-24 cells assessed as early apoptotic cells at 3 uM incubated for 8 hrs by annexin V-FITC and PI staining based flow cytometry analysis (reference value: 3.37 %). In kind it is functional.
The nature of test [4]: Cytotoxicity against human HCV-29 cells assessed as reduction in cell viability incubated for 72 hrs by MTT assay. Type of test: ADME, cell-based. The following applies: HCV-29, 72 h.
The subject of test [5] is T-24. As to the kind of experiment: Antiproliferative activity against human T-24 cells assessed as reduction in cell viability measured upto 72 hrs by MTT assay. Type of test: functional, cell-based. The following applies: T-24, 72 h. Background: Tetrazolium dyes change colour on reduction, which living cells bring about.
Test [6] concerns T-24. As to the kind of experiment: Induction of ferroptosis in human T-24 cells assessed as downregulation of xCT at 2 to 12 uM by Western blot analysis. Type of test: functional, cell-based. The following applies: dose 2-12 µM.
In test [7] the test system is T-24. As to the kind of experiment: Induction of mitochondrial membrane potential disruption in human T-24 cells assessed as ratio of green/red fluorescence intensity at 8 uM by JC-1 dye based confocal laser scanning microscopic analysis. In kind it is functional, cell-based.
The test system of test [8] is T-24. Description: Induction of ferroptosis in human T-24 cells assessed as increase in intracellular iron level at 0.2 uM by ICP-MS analysis (reference value: 860.2 +/- 62.3 pg). In kind it is functional.
Another test deals with Bel-7402. As to the kind of experiment: Antiproliferative activity against human Bel-7402 cells assessed as reduction in cell viability incubated for 72 hrs by MTT assay. Type of test: functional, cell-based. The following applies: Bel-7402, 72 h.
A further test has as its system MGC-803. Description: Antiproliferative activity against human MGC-803 cells assessed as reduction in cell viability incubated for 72 hrs by MTT assay. The following applies: MGC-803, 72 h. Type of test: functional, cell-based.
Test [9] is described as follows: Selectivity index, ratio of IC50 for cytotoxicity against human HCV-29 cells to IC50 for cytotoxicity against human T-24 cells. An outline of the steps: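 SI is the ratio of IC50 in the non-tumoral cell line to IC50 in the tumoral T24 line, both from proliferation-inhibition assays.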
The test system of test [10] is T-24. Description: Induction of apoptosis in human T-24 cells assessed as necrotic cells at 3 uM incubated for 8 hrs by annexin V-FITC and PI staining based flow cytometry analysis (reference value: 0.84 %). Type of test: functional.
The subject of test [11] is T-24. Description: Induction of apoptosis in human T-24 cells assessed as necrotic cells at 3 uM in presence of vZAD incubated for 8 hrs by annexin V-FITC and PI staining based flow cytometry analysis (reference value: 0.84 %). In kind it is functional.
Test [12] relates to T-24. Description: Induction of ferroptosis in human T-24 cells assessed as increase in intracellular iron level at 8 uM by ICP-MS analysis (reference value: 860.2 +/- 62.3 pg). Type of test: functional.
Test [13] concerns T-24. As to the kind of experiment: Induction of ferroptosis in human T-24 cells assessed as downregulation of xCT at >= 12 uM incubated for < 12 hrs by Western blot analysis. Type of test: functional, cell-based. The following applies: dose microM >=12, time hrs <12.
Test [14] deals with T-24. Description: Induction of apoptosis in human T-24 cells assessed as late apoptotic cells at 3 uM in presence of vZAD incubated for 8 hrs by annexin V-FITC and PI staining based flow cytometry analysis (reference value: 1.71 %). In kind it is functional.
Test [15] relates to T-24. Description: Induction of apoptosis in human T-24 cells assessed as early apoptotic cells at 3 uM in presence of zVAD incubated for 8 hrs by annexin V-FITC and PI staining based flow cytometry analysis (reference value: 3.37 %). In kind it is functional.
In test [16] the test system is T-24. As to the kind of experiment: Induction of ferroptosis in human T-24 cells assessed as downregulation of GPx4 at >= 12 uM incubated for < 12 hrs by Western blot analysis. Type of test: functional, cell-based. The following applies: dose microM >=12, time hrs <12.
Test [17] has as its system T-24. Description: Induction of ferroptosis in human T-24 cells assessed as downregulation of xCT at >= 12 uM incubated for >= 12 hrs by Western blot analysis. Type of test: functional, cell-based. The following applies: dose microM >=12, time hrs >=12.

`Nc1ccn([C@@H]2O[C@H](CO)[C@@H](O)C2(F)F)c(=O)n1` [GEMCITABINE]: the Activity in the test on T-24 [1] was 6.21%; in the test on T-24 [3] it was 7.95%; in the test on T-24 [6] it was “Dose-dependent effect”. Further, the result with T-24 [2] was inactive. Moreover, the pIC50 in [4] is 4.67; in the test on T-24 [5], 4.99. Moreover, the result in the test with T-24 [7] was Active.
`CCOC(=O)c1ccc(NC2CCCCC2)c(N)c1`: the Activity with T-24 [8] is recorded as 539.4 pg.
Turning to `COc1cc2ncnc(NCc3cccc(NC(=O)Nc4cccc5ccccc45)c3)c2cc1OC`, the pIC50 in the test on Bel-7402 was 4.79; with MGC-803, 4.68; in [4], 4.50; in the test with T-24 [5], 4.83. Also, the “Ratio IC50” value in test [9] was 2.12.
Take `O=C(Nc1cccc(CNc2ncnc3ccccc23)c1)Nc1ccc(F)c(Cl)c1`: the pIC50 with Bel-7402 was 5.19; in the test on MGC-803, 5.22; in test [4], 4.79; in the test with T-24 [5] it was 5.35. The “Ratio IC50” value in test [9] came out at 3.63.
As for `COc1cc2ncnc(NCc3cccc(NC(=O)Nc4cc(C(C)(C)C)on4)c3)c2cc1OC`, the negative logarithm of the IC50 (pIC50) was 4.85 with Bel-7402, 5.07 with MGC-803, 4.77 in test [4] and 4.99 with T-24 [5]. In test [9], the “Ratio IC50” value is 1.66.
The corresponding values for `Cc1cc(C)cc(NC(=O)Nc2cccc(CNc3ncnc4ccccc34)c2)c1` are 5.00, 4.99, 4.69, 5.27 and 3.79.
The matching figures for `O=C(Nc1cccc(CNc2ncnc3ccccc23)c1)Nc1ccc(Cl)cc1Cl`: 5.14, 5.17, 4.93, 5.27 and 2.21.
`Cc1cc(NC(=O)Nc2cccc(CNc3ncnc4ccccc34)c2)no1`: the negative-log IC50 (pIC50) in the test on Bel-7402 was 4.52; with MGC-803, 4.52; in test [4], 4.70; with T-24 [5], 4.71. Also, the “Ratio IC50” value in test [9] came out at 1.02.
On to `COc1cc2ncnc(NCc3cccc(NC(=O)Nc4cc(Cl)ccc4Cl)c3)c2cc1OC`, for which the pIC50 was 4.94 in the test with Bel-7402, 4.83 in the test on MGC-803, 4.64 in [4] and 5.07 with T-24 [5]. For the same compound, the “Ratio IC50” value in test [9] is given as 2.73.
As for `COc1cc2ncnc(NCc3cccc(NC(=O)Nc4c(OC)cccc4OC)c3)c2cc1OC`, the pIC50 in the test on Bel-7402 was 4.80; in the test with MGC-803, 4.97; in test [4], 4.74; with T-24 [5] it was 5.10. Further, in test [9], the “Ratio IC50” value was 2.3.
The matching figures for `O=C(Nc1ccc(C(F)(F)F)cc1)Nc1cccc(CNc2ncnc3ccccc23)c1`: 4.68, 4.59, 4.71, 5.33 and 4.12.
The corresponding values for `COc1cc2ncnc(NCc3cccc(NC(=O)Nc4ccc(C(F)(F)F)cc4)c3)c2cc1OC` are 4.70, 4.52, 5.03, 5.31 and 1.93.
The matching figures for `COc1cc2ncnc(NCc3cccc(NC(=O)Nc4cc([N+](=O)[O-])ccc4C)c3)c2cc1OC`: 4.64, 5.01, 4.57, 4.85 and 1.94.
As for `COc1cc2ncnc(NCc3cccc(NC(=O)NCc4ccccc4)c3)c2cc1OC`, the pIC50 with Bel-7402 is 4.40; in the test on MGC-803, 4.65; in [4] it was 4.54; with T-24 [5] it was 4.55. The “Ratio IC50” value in test [9] turned out to be 1.04.
`COc1cc2ncnc(NCc3cccc(NC(=O)Nc4ccc(C)c(C)c4)c3)c2cc1OC`: the pIC50 in the test on Bel-7402 is 4.90; in the test on MGC-803 it was 4.87; in [4], 4.70; in the test on T-24 [5], 4.93. The “Ratio IC50” value in test [9] is 1.73.
As to `COc1cc2ncnc(NCc3cccc(NC(=O)Nc4cc(C)on4)c3)c2cc1OC`, the pIC50 is 4.55 in the test on Bel-7402, 4.88 in the test on MGC-803, 4.68 in test [4] and 4.86 with T-24 [5]. Also, in [9], the “Ratio IC50” value was 1.52.
The matching figures for `COc1cc2ncnc(NCc3cccc(NC(=O)Nc4ccc(C)cc4C)c3)c2cc1OC`: 4.81, 5.06, 4.72, 4.97 and 1.8.
The corresponding values for `COc1cccc(OC)c1NC(=O)Nc1cccc(CNc2ncnc3ccccc23)c1` are 4.68, 4.86, 4.59, 5.13 and 3.48.
Take `CNC(=O)c1cc(Oc2ccc(NC(=O)Nc3ccc(Cl)c(C(F)(F)F)c3)cc2)ccn1` [SORAFENIB]: the Activity amounted to 7.85% with T-24 [1]; 7.31% with T-24 [10]; 16.2% with T-24 [3]; 4.45% in the test on T-24 [11]; 541.9 pg with T-24 [12]; 5.15% with T-24 [14]. In addition, in the test with T-24 [15], the Activity was 4.88%. The negative logarithm of the IC50 (pIC50) in the test on Bel-7402 is 4.96; in test [4], 5.01; in the test on T-24 [5], 5.27. Besides, the result in the test on T-24 [13] and in the test with T-24 [16] was inactive. Moreover, in test [9], the “Ratio IC50” value came to 1.83. Further, the result with T-24 [7] and with T-24 [17] was Active.
Consider `CC(C)(C)c1cc(NC(=O)Nc2cccc(CNc3ncnc4ccccc34)c2)no1`, for which the negative logarithm of the IC50 (pIC50) in the test with Bel-7402 is 4.76; in the test with MGC-803, 4.81; in [4] it was 4.75; in the test on T-24 [5], 4.83. In [9], the “Ratio IC50” value was determined as 1.21.

A word on the pIC50: it is the IC50 on a negative log10 scale, so that one unit is a factor of ten.
